# Reference: article PMC12271353 (Scientific Reports, 2025)
# Read-outs that look alike come from different tables or passages of the source.
# Tests used:
# pBR322 plasmid DNA = assay: DNA nicking assay; format: biochemical; conditions: with Fenton's reagent; 10 µg/mL
# Summary of the method: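 pBR322 supercoiled plasmid (2 µL of a 50 µg/100 µL stock) mixed with 10 µL Fenton's reagent (80 mM FeCl₃, 30 mM H₂O₂, 50 mM ascorbic acid) and test compound (2–10 µg/mL) in water to 20 µL. Incubated for 30 min at 37 °C, then run on 1% agarose gel. Form I, II and III percentages were derived by densitometry. Water replaced Fenton's reagent as the negative control, and rutin served as the positive control.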
# S. Typhimurium TA100 = conditions: highest dose 250 μg/100 μL, cited from earlier work
# MRSA = assay: Kirby-Bauer disc diffusion; format: cell-based, methicillin-resistant Staphylococcus aureus; conditions: Staphylococcus aureus
# Summary of the method: (§1)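 Kirby-Bauer method. Mueller Hinton agar plates were seeded with the test bacteria. Discs carrying 30 µg of test compound were placed on the surface and left to diffuse for 30 min at 4 °C. Plates were incubated at 37 °C, and inhibition zones were measured in mm.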
# S. Typhimurium TA98 = conditions: highest dose 250 μg/100 μL, ref Sharma et al.[46]; cited from earlier work
# VRE = assay: Kirby-Bauer disc diffusion; format: cell-based, Vancomycin-resistant Enterococcus; conditions: HFM-2P, teicoplanin 30 µg/disc
# Summary of the method: as §1
compound,measurement,setting,value
"C[C@@H]1O[C@@H](OC[C@H]2O[C@@H](Oc3c(-c4ccc(O)c(O)c4)oc4cc(O)cc(O)c4c3=O)[C@H](O)[C@@H](O)[C@@H]2O)[C@H](O)[C@H](O)[C@H]1O [Rutin, rutin]",Form I (supercoiled) DNA,pBR322 plasmid DNA,54.72%
same,Form II DNA,pBR322 plasmid DNA,45.27%
CC1OC(n2ccc(NC(=O)c3ccc(N)cc3)nc2=O)CCC1OC1OC(C)C(N(C)C)C(O)C1O (stereo not shown) [plicacetin],Antimutagenic activity,S. Typhimurium TA100; ref Devi et al.[33],41.10–88.53%
CN[C@H](CC(C)C)C(=O)N[C@H]1C(=O)N[C@@H](CC(N)=O)C(=O)N[C@H]2C(=O)N[C@H]3C(=O)N[C@H](C(=O)N[C@H](C(=O)O)c4cc(O)cc(O)c4-c4cc3ccc4O)[C@H](O)c3ccc(c(Cl)c3)Oc3cc2cc(c3O[C@@H]2O[C@H](CO)[C@@H](O)[C@H](O)[C@H]2O[C@H]2C[C@](C)(N)[C@H](O)[C@H](C)O2)Oc2ccc(cc2Cl)[C@H]1O [vancomycin],zone of inhibition at 30 µg/disc,MRSA,18 mm
salvianolic acid B,Antimutagenic activity,S. Typhimurium TA98,47.87–88.11%
same,Antimutagenic activity,S. Typhimurium TA100; ref Sharma et al.[46],41.10–88.53%
teicoplanin,Zone of inhibition,VRE,15 mm
